Assays:
PC-12 = experiment: Neuroprotective activity in rat PC12 cells assessed as attenuation of oxygen-glucose deprivation-induced cellular damage at 10 uM by MTT assay relative to control; type: functional
Procedure, shortened: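 PC12 cells were seeded at 5×10^3/well for 24 h. OGD insult was low-glucose medium plus 5 mM sodium dithionite for 24 h, given together with 10 µM compound. MTT (5 mg/mL) was added for 4 h and absorbance read at 570 nm. Viability was expressed as % of full-medium control; n = 3.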

[1] = Cytotoxicity against rat PC12 cells assessed as cell proliferation at 10 uM by MTT assay relative to control; type: cell-based, PC-12; conditions: read-out: Activity
Procedure, shortened: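 PC12 cells were grown in DMEM with 5% FBS, 5% horse serum and 2 mM glutamine at 37 °C, 5% CO2. They were seeded at 5×10^3 cells/well for 24 h, then exposed to 10 µM compound in full medium. Viability was read by MTT (5 mg/mL, 4 h) at 570 nm as % of control absorbance; n = 3.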

Structure (SMILES)	Activity (PC-12) [%]	viability at 10 µM [1] [%]
Cc1c(N2CCN(C)CC2)c(=O)oc2cc(O)cc(OC3CCCCC3)c12	36.1	177
Cc1c(N2CCN(c3ccc(F)cc3)CC2)c(=O)oc2cc(O)cc(O)c12	47	103
Cc1c(N2CCN(C)CC2)c(=O)oc2cc(O)cc(OCc3ccccn3)c12	44.2	116
COc1cc(O)c2c(C)c(N3CCN(C)CC3)c(=O)oc2c1	46.1	99.8
Cc1c(N2CCN(C)CC2)c(=O)oc2cc(O)cc(OCCCNC(=O)OC(C)(C)C)c12	15.8	153
Cc1c(N2CCN(C(=O)NCc3ccccc3)CC2)c(=O)oc2cc(O)cc(O)c12	49.6	102
Cc1c(N2CCN(C)CC2)c(=O)oc2cc(OCCN3CCOCC3)ccc12	49.3	101
CCOc1ccc2c(C)c(N3CCN(C)CC3)c(=O)oc2c1	45.6	101
Cc1c(N2CCN(C)CC2)c(=O)oc2cc3c(cc12)OCO3	47.9	101
Cc1c(N2CCN(C)CC2)c(=O)oc2cc(O)cc(OC3CCCC3)c12	33.8	181
Cc1c(CCN2CCN(C)CC2)c(=O)oc2cc(O)cc(O)c12	45.9	102
Cc1c(N2CCN(C)CC2)c(=O)oc2cc(O)cc(OC3CCOC3)c12 (configuration not stated)	52	107
Cc1c(N2CCN(C(=O)/C=C/c3ccccc3)CC2)c(=O)oc2cc(O)cc(O)c12	45.9	104
CCN1CCN(c2c(C)c3c(O)cc(O)cc3oc2=O)CC1	46.4	101
Cc1c(N2CCN(C(=O)Nc3ccccc3Oc3ccccc3)CC2)c(=O)oc2cc(O)cc(O)c12	49.3	97.9
Cc1cccc(N2CCN(c3c(C)c4c(O)cc(O)cc4oc3=O)CC2)c1C	47.1	103
COc1cc(OC)c2c(C)c(N3CCN(C)CC3)c(=O)oc2c1	49.6	100
CCCCCCCCOc1cc(O)cc2oc(=O)c(N3CCN(C)CC3)c(C)c12	15.6	59.4
Cc1c(N2CCNCC2)c(=O)oc2cc(O)cc(O)c12	46.4	96.3
Cc1c(CCC(=O)N2CCN(C)CC2)c(=O)oc2cc(O)cc(O)c12	46.1	97.5
Cc1c(N2CCN(C)CC2)c(=O)oc2cc(OCCN3CCCC3)ccc12	44.9	104

Structure (SMILES)	Activity (PC-12) [%]	viability at 10 µM [1] [%]
CC(=O)Oc1cc(OC(C)=O)c2c(C)c(N3CCN(C)CC3)c(=O)oc2c1	46.6	102
Cc1c(CC(=O)N2CCN(C)CC2)c(=O)oc2cc(O)cc(O)c12	46.7	97.7
Cc1c(N2CCN(C)CC2)c(=O)oc2cc(O)cc(OCCc3cccs3)c12	39.1	178
Cc1c(N2CCN(Cc3ccccc3)CC2)c(=O)oc2cc(O)cc(O)c12	44.4	100
Cc1c(N2CCN(S(=O)(=O)c3ccccc3)CC2)c(=O)oc2cc(O)cc(O)c12	49.7	97.4
Cc1c(N2CCN(C)CC2)c(=O)oc2cc(O)cc(OCCN)c12	49.2	104
Cc1ccc(S(=O)(=O)NCCOc2cc(O)cc3oc(=O)c(N4CCN(C)CC4)c(C)c23)cc1	45.1	140
Cc1c(N2CCN(C(=O)Nc3ccc(OC(F)(F)F)cc3)CC2)c(=O)oc2cc(O)cc(O)c12	48.7	99.5
Cc1c(N2CCN(C)CC2)c(=O)oc2cc(O)cc(OCCN3CCOCC3)c12	56.9	108
Cc1c(N2CCN(C)CC2)c(=O)oc2cc(O)cc(OCCN3CCCCC3)c12	24.9	144
Cc1c(N2CCN(C)CC2)c(=O)oc2cc(O)cc(OCCCCl)c12	36.3	197
Cc1c(N2CCN(C(=O)c3ccccc3)CC2)c(=O)oc2cc(O)cc(O)c12	44.6	100
COc1ccc2c(C)c(N3CCN(C)CC3)c(=O)oc2c1	43.7	100
Cc1c(N2CCN(C(=O)Nc3ccc(C(C)C)cc3)CC2)c(=O)oc2cc(O)cc(O)c12	46.3	97.3
Cc1c(N2CCN(C)CC2)c(=O)oc2cc(O)cc(OCCNS(C)(=O)=O)c12	40.3	103
CCC(CC)CN1CCN(c2c(C)c3c(O)cc(O)cc3oc2=O)CC1	49.5	102
Cc1c(N2CCN(c3cccc(C(F)(F)F)c3)CC2)c(=O)oc2cc(O)cc(O)c12	46.5	103
Cc1ccc(COc2cc(O)cc3oc(=O)c(N4CCN(C)CC4)c(C)c23)c(C)c1	27.3	51.6
Cc1c(N2CCN(C)CC2)c(=O)oc2cc(O)cc(OCCCN)c12	40.5	107
C=CC(=O)N1CCN(c2c(C)c3c(O)cc(O)cc3oc2=O)CC1	48.3	98.5
Cc1c(N2CCN(C(=O)Nc3ccc(F)cc3)CC2)c(=O)oc2cc(O)cc(O)c12	46.3	104

Structure (SMILES)	Activity (PC-12) [%]	viability at 10 µM [1] [%]
CCCCOc1cc(O)cc2oc(=O)c(N3CCN(C)CC3)c(C)c12	46.2	197
Cc1c(N2CCN(C)CC2)c(=O)oc2cc(O)cc(OCc3nccs3)c12	54.7	108
CC(=O)Nc1ccc(S(=O)(=O)N2CCN(c3c(C)c4c(O)cc(O)cc4oc3=O)CC2)cc1	44.5	98.1
CCOc1cc(O)cc2oc(=O)c(N3CCN(C)CC3)c(C)c12	33.9	167
Cc1c(N2CCN(C(=O)CCl)CC2)c(=O)oc2cc(O)cc(O)c12	48.1	97.4
Cc1c(N2CCN(C)CC2)c(=O)oc2cc(OCCN3CCCCC3)ccc12	45.3	95.4
CC(=O)N1CCN(c2c(C)c3c(O)cc(O)cc3oc2=O)CC1	48.4	98.1
Cc1c(N2CCN(C)CC2)c(=O)oc2cc(O)cc(OCCN3CCCC3)c12	48.2	135
Cc1c(N2CCN(C)CC2)c(=O)oc2cc(OCCc3cccs3)ccc12	43.7	110
Cc1c(N2CCN(Cc3cc4c(cc3Cl)OCO4)CC2)c(=O)oc2cc(O)cc(O)c12	44.6	97.2
Cc1c(N2CCN(C)CC2)c(=O)oc2cc(O)cc(OCCN(C)C)c12	61.5	104
Cc1c(N2CCN(C)CC2)c(=O)oc2cc(O)ccc12	44.8	99
COc1ccc(COc2ccc3c(C)c(N4CCN(C)CC4)c(=O)oc3c2)cc1	44.2	136
Cc1c(N2CCN(C)CC2)c(=O)oc2cc(O)cc(OC3CCN(C)CC3)c12	19.9	139
CCC1CCC(Oc2ccc3c(C)c(N4CCN(C)CC4)c(=O)oc3c2)CC1 (configuration not stated)	49.2	101
Cc1c(N2CCN(C)CC2)c(=O)oc2cc(O)cc(OC3CCN(C(=O)OC(C)(C)C)CC3)c12	51.5	137
Cc1c(N2CCN(C)CC2)c(=O)oc2cc(O)cc(OCC3CC3)c12	37.7	184
Cc1c(N2CCN(C)CC2)c(=O)oc2cc(O)cc(OCCNC(=O)OC(C)(C)C)c12	23.4	132
COc1ccccc1N1CCN(c2c(C)c3c(O)cc(O)cc3oc2=O)CC1	46.8	102

— ChEMBL document CHEMBL2417530, “Coumarin derivatives protect against ischemic brain injury in rats” (Eur J Med Chem, 2013)
